Experimental data taken from ChEMBL document CHEMBL1146075, “Synthesis and anti-BVDV activity of acridones as new potential antiviral agents” (J Med Chem, 2006).
≈ marks a conversion by molar mass, not a printed value. Calls of active or inactive are those of the source. No cut-off for these calls is given here.

Tests used:
[1] = system: MDBK441; test: Cytotoxicity against MDBK cells; type: functional; details: Bos taurus
Outline: (§1)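 Cells seeded the day before, then given serial compound dilutions and left to proliferate 3 days at 37 °C. MDBK: 10^4/well in MEM-FCS. Huh 5-2: 5 × 10^3/well in complete DMEM. Cell number read by MTS/PMS. CC50 is the concentration inhibiting cell growth by 50%.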

[2] = system: Bovine viral diarrhea virus 1; test: Antiviral activity against BVDV NADL in MDBK cells; type: functional, organism-based; details: Bovine viral diarrhea virus isolates and strains
Outline: (§2)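 MDBK cells seeded 20 × 10^3/well in MEM with 5% heat-inactivated FCS, confluent after 24 h; serial 3-fold compound dilutions added, then virus at MOI 0.5 (line 2: NADL F224S mutant). 5 days at 37 °C, then ethanol fixation and Giemsa staining. CPE scored microscopically 0–10 per well. EC50 by logarithmic interpolation; mean ± SD of at least three experiments.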

[3] = system: Bovine viral diarrhea virus 1; test: Antiviral activity against VP32947-resistant BVDV in MDBK cells; type: functional, organism-based; details: Bovine viral diarrhea virus isolates and strains; outline: as §2
[4] = system: MDBK441; test: Selectivity index (CC50/EC50) for inhibition of VP32947-resistant BVDV in MDBK cells; type: functional
Outline: (§3)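 SI = CC50/EC50. EC50 comes from a 5-day Giemsa-stained CPE assay in MDBK cells at MOI 0.5; CC50 from a 3-day MTS/PMS proliferation assay. Means of at least three experiments. Line 10 uses the NADL F224S mutant.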

[5] = system: MDBK441; test: Selectivity index (CC50/EC50) for inhibition of BVDV NADL in MDBK cells; type: functional; outline: as §3
[6] = system: Vaccinia virus; test: Antiviral activity against vaccinia virus in E6SM cells; type: functional, organism-based; details: Orthopoxvirus vaccinia
[7] = system: Vesicular stomatitis virus; test: Antiviral activity against vesicular stomatitis virus in E6SM cells; type: functional, organism-based
[8] = system: Coxsackievirus B4; test: Antiviral activity against coxsackie virus B4 in vero cells; type: functional, organism-based
[9] = system: Human alphaherpesvirus 2; test: Antiviral activity against HSV2 G in E6SM cells; type: functional, organism-based
[10] = system: Mammalian orthoreovirus 1; test: Antiviral activity against Reovirus1 in vero cells; type: functional, organism-based
[11] = system: Human respirovirus 3; test: Antiviral activity against parainfluenza3 virus in vero cells; type: functional, organism-based
[12] = system: Human immunodeficiency virus 1; test: Antiviral activity against HIV1 3B in MT4 cells; type: functional, organism-based
[13] = system: Human alphaherpesvirus 1; test: Antiviral activity against HSV1 KOS in E6SM cells; type: functional, organism-based
[14] = system: Sindbis virus; test: Antiviral activity against sindbis virus in vero cells; type: functional, organism-based
[15] = system: Respiratory syncytial virus; test: Antiviral activity against respiratory syncytial virus […] in HeLa cells; type: functional, organism-based
[16] = system: Human immunodeficiency virus 2; test: Antiviral activity against HIV2 ROD in MT4 cells; type: functional, organism-based
[17] = system: Human betaherpesvirus 5; test: Antiviral activity against HCMV Davis in human embryonic lung cells; type: functional, organism-based
[18] = system: Punta Toro virus; test: Antiviral activity against Punta Toro virus in vero cells; type: functional, organism-based
[19] = system: Human betaherpesvirus 5; test: Antiviral activity against HCMV AD169 in human embryonic lung cells; type: functional, organism-based
[20] = system: Huh-5-2; test: Cytotoxicity against human hepatoma Huh5-2 cells; type: functional; outline: as §1
[21] = system: MDBK441; test: Inhibition of BVDV NADL RNA production in MDBK cells; type: functional, cell-based; details: Bos taurus
Outline: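 Viral RNA came from supernatant, total cellular RNA by kit. One-step TaqMan RT-qPCR: UNG 50 °C 2 min; RT 60 °C 30 min; 95 °C 5 min; 40 cycles of 94 °C 20 s and 62 °C 1 min. Three replicate reactions per sample.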

[22] = system: MDBK441; test: Inhibition of BVDV NADL production in MDBK cells; type: functional, cell-based; details: Bos taurus
Outline: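 Supernatants were titrated on MDBK cells seeded at 5 × 10^3/well (10–15% confluent). Cells were infected 24 h later with 10-fold serial dilutions and, after 4 days, ethanol-fixed and Giemsa-stained. CPE was read microscopically; titre by Reed–Muench, as CCID50/mL.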

## C[C@@]1(O)[C@H](O)[C@@H](CO)O[C@H]1n1cnc2c(N)ncnc21
[1]
  CC50: > 14 µg/mL
[2]
  EC50: 0.22 µg/mL (≈ 0.782 µM)
[3]
  EC50: 0.37 µg/mL (≈ 1.32 µM)
[4]
  Selectivity index: >38
[5]
  Selectivity index: >63

## COc1cc(OC)c2c(=O)c3cc([N+](=O)[O-])c(N4CCN(c5ccccn5)CC4)cc3n(C)c2c1
[6]
  Activity: inactive
[1]
  CC50: > 100 µg/mL
[2]
  EC50: 18 µg/mL (≈ 37.9 µM)
[7]
  Activity: inactive
[8]
  Activity: inactive
[9]
  Activity: inactive
[10]
  Activity: inactive
[11]
  Activity: inactive
[12]
  Activity: inactive
[13]
  Activity: inactive
[14]
  Activity: inactive
[15]
  Activity: inactive
[5]
  Selectivity index: >6
[16]
  Activity: inactive
[17]
  Activity: inactive
[18]
  Activity: inactive
[19]
  Activity: inactive

## Cn1c2cc(N3CCN(c4ccccn4)CC3)c(N)cc2c(=O)c2c(O)cc(O)cc21
[6]
  Activity: inactive
[1]
  CC50: > 100 µg/mL
[20]
  CC50: 21 µg/mL (≈ 50.3 µM)
[3]
  EC50: 2.24 µg/mL (≈ 5.37 µM)
[7]
  Activity: inactive
[8]
  Activity: inactive
[9]
  Activity: inactive
[10]
  Activity: inactive
[11]
  Activity: inactive
[12]
  Activity: inactive
[4]
  Selectivity index: >45
[13]
  Activity: inactive
[21]
  EC50: 2.3 µg/mL (≈ 5.51 µM)
[14]
  Activity: inactive
[15]
  Activity: inactive
[5]
  Selectivity index: >200
[16]
  Activity: inactive
[17]
  Activity: inactive
[22]
  EC50: 2.01 µg/mL (≈ 4.81 µM)
[18]
  Activity: inactive
[19]
  Activity: inactive

## COc1cc(O)c2c(=O)c3cc(N)c(Cl)cc3n(C)c2c1
[6]
  Activity: inactive
[1]
  CC50: > 33 µg/mL
[7]
  Activity: inactive
[8]
  Activity: inactive
[9]
  Activity: inactive
[10]
  Activity: inactive
[11]
  Activity: inactive
[12]
  Activity: inactive
[13]
  Activity: inactive
[14]
  Activity: inactive
[15]
  Activity: inactive
[5]
  Selectivity index: >47
[16]
  Activity: inactive
[17]
  Activity: inactive
[18]
  Activity: inactive
[19]
  Activity: inactive

## COc1cc(O)c2c(=O)c3cc([N+](=O)[O-])c(N4CCN(c5ccccn5)CC4)cc3n(C)c2c1
[6]
  Activity: inactive
[1]
  CC50: > 100 µg/mL
[2]
  EC50: > 100 µg/mL
[7]
  Activity: inactive
[8]
  Activity: inactive
[9]
  Activity: inactive
[10]
  Activity: inactive
[11]
  Activity: inactive
[12]
  Activity: inactive
[13]
  Activity: inactive
[14]
  Activity: inactive
[15]
  Activity: inactive
[5]
  Selectivity index: 1
[16]
  Activity: inactive
[17]
  Activity: inactive
[18]
  Activity: inactive
[19]
  Activity: inactive

## COc1cc(O)c2c(=O)c3cc(N)c(N4CCN(c5ccccn5)CC4)cc3n(C)c2c1
[6]
  Activity: inactive
[1]
  CC50: > 100 µg/mL
[7]
  Activity: inactive
[8]
  Activity: inactive
[9]
  Activity: inactive
[10]
  Activity: inactive
[11]
  Activity: inactive
[12]
  Activity: inactive
[13]
  Activity: inactive
[14]
  Activity: inactive
[15]
  Activity: inactive
[5]
  Selectivity index: >25
[16]
  Activity: inactive
[17]
  Activity: inactive
[18]
  Activity: inactive
[19]
  Activity: inactive

## Cn1c2cc(Cl)c(N)cc2c(=O)c2c(O)cc(O)cc21
[6]
  Activity: inactive
[1]
  CC50: 5 µg/mL (≈ 17.2 µM)
[7]
  Activity: inactive
[8]
  Activity: inactive
[9]
  Activity: inactive
[10]
  Activity: inactive
[11]
  Activity: inactive
[12]
  Activity: inactive
[13]
  Activity: inactive
[14]
  Activity: inactive
[15]
  Activity: inactive
[5]
  Selectivity index: 13
[16]
  Activity: inactive
[17]
  Activity: inactive
[18]
  Activity: inactive
[19]
  Activity: inactive

## COc1cc(OC)c2c(=O)c3cc(N)c(Cl)cc3n(C)c2c1
[6]
  Activity: inactive
[1]
  CC50: > 100 µg/mL
[2]
  EC50: > 100 µg/mL
[7]
  Activity: inactive
[8]
  Activity: inactive
[9]
  Activity: inactive
[10]
  Activity: inactive
[11]
  Activity: inactive
[12]
  Activity: inactive
[13]
  Activity: inactive
[14]
  Activity: inactive
[15]
  Activity: inactive
[5]
  Selectivity index: 1
[16]
  Activity: inactive
[17]
  Activity: inactive
[18]
  Activity: inactive
[19]
  Activity: inactive

## COc1cc(OC)c2c(=O)c3cc(N)c(N4CCN(c5ccccn5)CC4)cc3n(C)c2c1
[6]
  Activity: inactive
[1]
  CC50: > 100 µg/mL
[2]
  EC50: > 100 µg/mL
[7]
  Activity: inactive
[8]
  Activity: inactive
[9]
  Activity: inactive
[10]
  Activity: inactive
[11]
  Activity: inactive
[12]
  Activity: inactive
[13]
  Activity: inactive
[14]
  Activity: inactive
[15]
  Activity: inactive
[5]
  Selectivity index: 1
[16]
  Activity: inactive
[17]
  Activity: inactive
[18]
  Activity: inactive
[19]
  Activity: inactive

## COc1cc(OC)c2c(=O)c3cc([N+](=O)[O-])c(Cl)cc3n(C)c2c1
[6]
  Activity: inactive
[1]
  CC50: > 100 µg/mL
[2]
  EC50: > 100 µg/mL
[7]
  Activity: inactive
[8]
  Activity: inactive
[9]
  Activity: inactive
[10]
  Activity: inactive
[11]
  Activity: inactive
[12]
  Activity: inactive
[13]
  Activity: inactive
[14]
  Activity: inactive
[15]
  Activity: inactive
[5]
  Selectivity index: 1
[16]
  Activity: inactive
[17]
  Activity: inactive
[18]
  Activity: inactive
[19]
  Activity: inactive

## CCCN(CCC)CCSc1n[nH]c2c3ccccc3nc-2n1
[1]
  CC50: > 1 µg/mL
[2]
  EC50: 0.009 µg/mL (≈ 0.0273 µM)
[3]
  EC50: > 1 µg/mL
[4]
  Selectivity index: 1
[5]
  Selectivity index: >111

## COc1cc(O)c2c(=O)c3cc([N+](=O)[O-])c(Cl)cc3n(C)c2c1
[6]
  Activity: inactive
[1]
  CC50: 83 µg/mL (≈ 248 µM)
[2]
  EC50: > 83 µg/mL
[7]
  Activity: inactive
[8]
  Activity: inactive
[9]
  Activity: inactive
[10]
  Activity: inactive
[11]
  Activity: inactive
[12]
  Activity: inactive
[13]
  Activity: inactive
[14]
  Activity: inactive
[15]
  Activity: inactive
[5]
  Selectivity index: 1
[16]
  Activity: inactive
[17]
  Activity: inactive
[18]
  Activity: inactive
[19]
  Activity: inactive
